Measured values from ChEMBL document CHEMBL5303300, “EUbOPEN Chemogenomics Library - Multiplex” (2023).
Values joined by “and” are separate entries in the source; they are usually repeats but may differ in a detail not shown here. Equal values may be shown once.

Experiments:
HEK-293T = assay: Multiplex assay against HEK293T; assay type: toxicity, cell-based; settings: human, number of replicates 2
Method in brief: (§1)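 Hoechst33342, BioTracker Green Microtubule Cytoskeleton Dye, MitoTracker Red and Annexin V Alexa Fluor 680 were added to live cells at seeding, and imaging on a CQ1 microscope at 37°C and 5% CO2 followed compound addition. Gating by CellPathfinder machine learning separated cells into Hoechst high-intensity objects or normal cells, then normal cells into healthy, pyknosed or fragmented nuclei, then pyknosed cells into mitotic or apoptotic. Per cents of healthy-nucleus cells are reported for the tubulin, mitochondrial-mass and membrane-permeability phenotypes.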

Fibroblast = assay: Multiplex assay against human fibroblast; assay type: toxicity, cell-based; settings: number of replicates 2; method in brief: as §1
[1] = 12 h, 1 µM, compound concentration 1 uM
[2] = 12 h, 10 µM, compound concentration 10 uM
[3] = 24 h, 1 µM, compound concentration 1 uM
[4] = 24 h, 10 µM, compound concentration 10 uM
[5] = 48 h, 1 µM, compound concentration 1 uM
[6] = 48 h, 10 µM, compound concentration 10 uM

COc1c(OCCCN2CCOCC2)ccc2c1N=C(NC(=O)c1cnc(N)nc1)N1CCN=C21 [COPANLISIB]
Population Apoptotic (%) (HEK-293T; [1]): 66% and 65% | Population Fragmented Nuclei (%) (HEK-293T; [1]): 7% and 3% | Population Healthy Nuclei (%) (HEK-293T; [1]): 66% and 82% | Population Hoechst High Intensity Objects (%) (HEK-293T; [1]): 14% and 12% | Population Membrane Permeable-Phenotype (%) (HEK-293T; [1]): 2% and 1% | Population Mitochondria Different-Phenotype (%) (HEK-293T; [1]): 43% and 39% | Population Mitotic Cells (%) (HEK-293T; [1]): 33% and 34% | Population Normal (%) (HEK-293T; [1]): 85% and 87% | Population Pyknosed Nuclei (%) (HEK-293T; [1]): 25% and 13% | Population Tubulin-Different-Phenotype (%) (HEK-293T; [1]): 57% and 58% | Total Cell Count (HEK-293T; [1]): 337 and 345 | Population Apoptotic (%) (HEK-293T; [2]): 67% and 62% | Population Fragmented Nuclei (%) (HEK-293T; [2]): 7% and 2% | Population Healthy Nuclei (%) (HEK-293T; [2]): 74% and 83% | Population Hoechst High Intensity Objects (%) (HEK-293T; [2]): 13% and 11% | Population Membrane Permeable-Phenotype (%) (HEK-293T; [2]): 1% and 0% | Population Mitochondria Different-Phenotype (%) (HEK-293T; [2]): 60% and 66% | Population Mitotic Cells (%) (HEK-293T; [2]): 32% and 37% | Population Normal (%) (HEK-293T; [2]): 86% and 88% | Population Pyknosed Nuclei (%) (HEK-293T; [2]): 18% and 13% | Population Tubulin-Different-Phenotype (%) (HEK-293T; [2]): 68% and 71% | Total Cell Count (HEK-293T; [2]): 237 and 220 | Population Apoptotic (%) (HEK-293T; [3]): 76% and 67% | Population Fragmented Nuclei (%) (HEK-293T; [3]): 5% and 3% | Population Healthy Nuclei (%) (HEK-293T; [3]): 74% and 80% | Population Hoechst High Intensity Objects (%) (HEK-293T; [3]): 16% and 20% | Population Membrane Permeable-Phenotype (%) (HEK-293T; [3]): 1% | Population Mitochondria Different-Phenotype (%) (HEK-293T; [3]): 35% and 33% | Population Mitotic Cells (%) (HEK-293T; [3]): 23% and 32% | Population Normal (%) (HEK-293T; [3]): 83% and 79% | Population Pyknosed Nuclei (%) (HEK-293T; [3]): 20% and 15% | Population Tubulin-Different-Phenotype (%) (HEK-293T; [3]): 56% and 60% | Total Cell Count (HEK-293T; [3]): 382 and 316 | Population Apoptotic (%) (HEK-293T; [4]): 80% and 50% | Population Fragmented Nuclei (%) (HEK-293T; [4]): 6% and 2% | Population Healthy Nuclei (%) (HEK-293T; [4]): 76% and 82% | Population Hoechst High Intensity Objects (%) (HEK-293T; [4]): 20% and 16% | Population Membrane Permeable-Phenotype (%) (HEK-293T; [4]): 2% and 1% | Population Mitochondria Different-Phenotype (%) (HEK-293T; [4]): 52% and 58% | Population Mitotic Cells (%) (HEK-293T; [4]): 19% and 50% | Population Normal (%) (HEK-293T; [4]): 79% and 83% | Population Pyknosed Nuclei (%) (HEK-293T; [4]): 17% and 15% | Population Tubulin-Different-Phenotype (%) (HEK-293T; [4]): 67% and 68% | Total Cell Count (HEK-293T; [4]): 229 and 189 | Population Apoptotic (%) (HEK-293T; [5]): 62% and 63% | Population Fragmented Nuclei (%) (HEK-293T; [5]): 9% and 12% | Population Healthy Nuclei (%) (HEK-293T; [5]): 75% and 78% | Population Hoechst High Intensity Objects (%) (HEK-293T; [5]): 20% and 26% | Population Membrane Permeable-Phenotype (%) (HEK-293T; [5]): 1% and 3% | Population Mitochondria Different-Phenotype (%) (HEK-293T; [5]): 16% and 6% | Population Mitotic Cells (%) (HEK-293T; [5]): 37% and 36% | Population Normal (%) (HEK-293T; [5]): 79% and 73% | Population Pyknosed Nuclei (%) (HEK-293T; [5]): 15% and 8% | Population Tubulin-Different-Phenotype (%) (HEK-293T; [5]): 70% and 43% | Total Cell Count (HEK-293T; [5]): 374 and 726 | Population Apoptotic (%) (HEK-293T; [6]): 68% and 74% | Population Fragmented Nuclei (%) (HEK-293T; [6]): 9% and 6% | Population Healthy Nuclei (%) (HEK-293T; [6]): 66% and 76% | Population Hoechst High Intensity Objects (%) (HEK-293T; [6]): 20% and 25% | Population Membrane Permeable-Phenotype (%) (HEK-293T; [6]): 4% and 2% | Population Mitochondria Different-Phenotype (%) (HEK-293T; [6]): 41% and 45% | Population Mitotic Cells (%) (HEK-293T; [6]): 31% and 25% | Population Normal (%) (HEK-293T; [6]): 79% and 74% | Population Pyknosed Nuclei (%) (HEK-293T; [6]): 24% and 16% | Population Tubulin-Different-Phenotype (%) (HEK-293T; [6]): 68% and 72% | Total Cell Count (HEK-293T; [6]): 262 and 245 | Population Apoptotic (%) (Fibroblast; [1]): 39% and 50% | Population Fragmented Nuclei (%) (Fibroblast; [1]): 8% and 10% | Population Healthy Nuclei (%) (Fibroblast; [1]): 65% and 63% | Population Hoechst High Intensity Objects (%) (Fibroblast; [1]): 0% | Population Membrane Permeable-Phenotype (%) (Fibroblast; [1]): 1% and 7% | Population Mitochondria Different-Phenotype (%) (Fibroblast; [1]): 0% and 3% | Population Mitotic Cells (%) (Fibroblast; [1]): 60% and 50% | Population Normal (%) (Fibroblast; [1]): 100% | Population Pyknosed Nuclei (%) (Fibroblast; [1]): 26% | Population Tubulin-Different-Phenotype (%) (Fibroblast; [1]): 1% and 7% | Total Cell Count (Fibroblast; [1]): 157 and 180 | Population Apoptotic (%) (Fibroblast; [2]): 52% and 45% | Population Fragmented Nuclei (%) (Fibroblast; [2]): 10% and 13% | Population Healthy Nuclei (%) (Fibroblast; [2]): 77% and 74% | Population Hoechst High Intensity Objects (%) (Fibroblast; [2]): 0% | Population Membrane Permeable-Phenotype (%) (Fibroblast; [2]): 7% and 2% | Population Mitochondria Different-Phenotype (%) (Fibroblast; [2]): 3% and 2% | Population Mitotic Cells (%) (Fibroblast; [2]): 47% and 54% | Population Normal (%) (Fibroblast; [2]): 100% | Population Pyknosed Nuclei (%) (Fibroblast; [2]): 12% and 11% | Total Cell Count (Fibroblast; [2]): 149 and 188 | Population Apoptotic (%) (Fibroblast; [3]): 48% and 57%
